Test results from ChEMBL document CHEMBL1134569, “Synthesis and in vitro and in vivo antimalarial activity of new 4-anilinoquinolines” (J Med Chem, 2001).

What was measured:
[1] = Cytotoxicity upon MRC-5 cells (diploid embryonic lung cell line) at 1.6 uM conc.; assay type: cell-based, MRC5; settings: human
How it was run: (§1)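 MRC-5 human diploid embryonic lung cells seeded at 5000/well, washed after 24 h, then given 2-fold drug dilutions in RPMI + 5% FCS (final DMSO below 0.5%). Incubated at 37 °C, 5% CO₂, for 7 days. MTT read-out at 540 nm, scored as percent absorbance reduction versus untreated controls.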

Mus musculus [2] = assay: Change in the mean survival time of the treated mice infected with Plasmodium berghei, dosed at 40 mg/kg; assay type: functional
How it was run: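 P. berghei ANKA 65 in 4-week-old female Swiss CD-1 mice (20-25 g), infected ip with about 10⁷ parasitized erythrocytes; 40 mg/kg given orally at infection (formulated in 100% DMSO), then ip over the following 4 days; three mice per group; mean survival time of treated mice compared with three infected DMSO-dosed controls.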

Plasmodium falciparum [3] = assay: Inhibitory activity against chloroquine-resistant Plasmodium falciparum FcB1R; assay type: functional, organism-based; settings: Plasmodium falciparum
[4] = Cytotoxicity upon MRC-5 cells (diploid embryonic lung cell line) at 6.3 uM; assay type: cell-based, MRC5; settings: human; how it was run: as §1
Plasmodium falciparum [5] = assay: Inhibitory activity against chloroquine-resistant Plasmodium falciparum K1; assay type: functional, organism-based
[6] = Cytotoxicity upon MPMs (mouse peritoneal macrophages) at 2 uM
How it was run: (§2)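 Mouse peritoneal macrophages harvested 48 h after potato-starch stimulation and seeded at 30000 cells/well. After 24 h, washed and exposed to 2-fold drug dilutions in RPMI + 5% FCS (final DMSO below 0.5%) at 37 °C, 5% CO₂, for 7 days. Toxicity scored microscopically as toxic or not versus untreated controls.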

Plasmodium falciparum [7] = assay: Inhibitory activity against chloroquine-sensitive Plasmodium falciparum THAI
[8] = Cytotoxicity upon MPMs (mouse peritoneal macrophages) at 6.3 uM; how it was run: as §2
[9] = Cytotoxicity upon MPMs (mouse peritoneal macrophages) at 12.5 uM conc.;NT=No Toxicity; how it was run: as §2
[10] = Cytotoxicity upon MRC-5 cells (diploid embryonic lung cell line) at 25 uM conc.; assay type: cell-based, MRC5; settings: human; how it was run: as §1
Mus musculus [11] = assay: Antimalarial activity on Plasmodium berghei in mice (Mus musculus) dosed at 40 mg/kg at day 4; assay type: functional
How it was run: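 Female Swiss CD-1 mice (4 weeks, 20-25 g), three per group, infected ip with about 10⁷ P. berghei ANKA 65 parasitized erythrocytes from an infected donor. Dosed orally at 40 mg/kg in 100% DMSO at infection, then ip for the following 4 days. Parasitaemia reduction and mean survival time compared with three DMSO-dosed infected controls.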

[12] = Cytotoxicity upon MPMs (mouse peritoneal macrophages) at 32 uM; how it was run: as §2
[13] = Cytotoxicity upon MPMs (mouse peritoneal macrophages) at 8 uM; how it was run: as §2
[14] = Cytotoxicity upon MPMs (mouse peritoneal macrophages) at 2 uM conc.; Toxic; how it was run: as §2
[15] = Cytotoxicity upon MRC-5 cells (diploid embryonic lung cell line) at 1 uM; assay type: cell-based, MRC5; settings: human; how it was run: as §1
[16] = Cytotoxicity upon MRC-5 cells (diploid embryonic lung cell line) at 8 uM; assay type: cell-based, MRC5; settings: human; how it was run: as §1
[17] = Cytotoxicity upon MRC-5 cells (diploid embryonic lung cell line) at 32 uM; assay type: cell-based, MRC5; settings: human; how it was run: as §1
[18] = Cytotoxicity upon MPMs (mouse peritoneal macrophages) at 8 uM conc.;NT=No Toxicity; how it was run: as §2
[19] = Cytotoxicity upon MRC-5 cells (diploid embryonic lung cell line) at 12.5 uM; assay type: cell-based, MRC5; settings: human; how it was run: as §1
[20] = Cytotoxicity upon MRC-5 cells (diploid embryonic lung cell line) at 3.1 uM; assay type: cell-based, MRC5; settings: human; how it was run: as §1
[21] = Cytotoxicity upon MPMs (mouse peritoneal macrophages) at 12.5 uM conc.; Toxic; how it was run: as §2
[22] = Cytotoxicity upon MPMs (mouse peritoneal macrophages) at 3.1 uM conc.;NT=No Toxicity; how it was run: as §2

O=C(CN1CCCCC1)Nc1cc(COC(=O)CCCCN2CCCCC2)cc(Nc2ccnc3cc(Cl)ccc23)c1
cytotoxicity at 1.6 µM [1]: 0% | Excess MST (Mus musculus [2]): 0% | IC50 (Plasmodium falciparum [3]): 15.5 nM | cytotoxicity at 6.3 µM [4]: 90% | IC50 (Plasmodium falciparum [5]): 19.1 nM | NT [6]: Cytotoxicity upon MPMs at 2 uM | IC50 (Plasmodium falciparum [7]): 17.3 nM | NT [8]: Cytotoxicity upon MPMs at 2 uM | NT [9]: Cytotoxicity upon MPMs at 2 uM | cytotoxicity at 25 µM [10]: 92% | Reduction in parasitemia (Mus musculus [11]): 99.99%

CCN(CC)c1ccc(CN2CCN(Cc3cc(NC(=O)CN4CCCCC4)cc(Nc4ccnc5cc(Cl)ccc45)c3)CC2)cc1
Cytotoxicity [12]: Cytotoxicity upon MPMs at 32 uM | Cytotoxicity [13]: Cytotoxicity upon MPMs at 32 uM | Cytotoxicity [14]: Toxic | IC50 (Plasmodium falciparum [3]): 11.9 nM | cytotoxicity at 1 µM [15]: 100% | cytotoxicity at 8 µM [16]: 100% | cytotoxicity at 32 µM [17]: 100%

O=Cc1cc(NC(=O)CN2CCCCC2)cc(Nc2ccnc3cc(Cl)ccc23)c1
IC50 (Plasmodium falciparum [3]): 282 nM | cytotoxicity at 1 µM [15]: 0% | NT [18]: Cytotoxicity upon MPMs at 2 uM | NT [6]: Cytotoxicity upon MPMs at 2 uM | cytotoxicity at 8 µM [16]: 0% | cytotoxicity at 32 µM [17]: 0%

CCN(CC)Cc1cc(NC(=O)CN2CCCCC2)cc(Nc2ccnc3cc(Cl)ccc23)c1
Cytotoxicity [12]: Cytotoxicity upon MPMs at 32 uM | Cytotoxicity [13]: Cytotoxicity upon MPMs at 32 uM | Cytotoxicity [14]: Toxic | IC50 (Plasmodium falciparum [3]): 8.2 nM | cytotoxicity at 1 µM [15]: 0% | cytotoxicity at 8 µM [16]: 100% | cytotoxicity at 32 µM [17]: 100%

CC1CCN(CCCCCCCCCCCC(=O)Nc2cc(CO)cc(Nc3ccnc4cc(Cl)ccc34)c2)CC1
cytotoxicity at 12.5 µM [19]: 100% | cytotoxicity at 3.1 µM [20]: 0% | IC50 (Plasmodium falciparum [3]): 86 nM | cytotoxicity at 6.3 µM [4]: 0% | Cytotoxicity [21]: Toxic | NT [8]: Cytotoxicity upon MPMs at 6.3 uM | NT [22]: Cytotoxicity upon MPMs at 6.3 uM

CN(C)CCNCc1cc(NC(=O)CN2CCCCC2)cc(Nc2ccnc3cc(Cl)ccc23)c1
Cytotoxicity [12]: Cytotoxicity upon MPMs at 32 uM | IC50 (Plasmodium falciparum [3]): 15.5 nM | cytotoxicity at 1 µM [15]: 0% | NT [18]: Cytotoxicity upon MPMs at 2 uM | NT [6]: Cytotoxicity upon MPMs at 2 uM | cytotoxicity at 8 µM [16]: 15% | cytotoxicity at 32 µM [17]: 100%

O=C(CN1CCCCC1)Nc1cc(COC(=O)c2ccccc2)cc(Nc2ccnc3cc(Cl)ccc23)c1
cytotoxicity at 1.6 µM [1]: 20% | IC50 (Plasmodium falciparum [3]): 75.5 nM | cytotoxicity at 6.3 µM [4]: 38% | NT [6]: Cytotoxicity upon MPMs at 2 uM | Cytotoxicity [21]: Toxic | NT [8]: Cytotoxicity upon MPMs at 2 uM | cytotoxicity at 25 µM [10]: 66%

O=C(CN1CCCCC1)Nc1cc(CN2CCCCC2)cc(Nc2ccnc3cc(Cl)ccc23)c1
Cytotoxicity [12]: Cytotoxicity upon MPMs at 32 uM | Cytotoxicity [13]: Cytotoxicity upon MPMs at 32 uM | Cytotoxicity [14]: Toxic | IC50 (Plasmodium falciparum [3]): 10.2 nM | cytotoxicity at 1 µM [15]: 43% | IC50 (Plasmodium falciparum [5]): 8.1 nM | IC50 (Plasmodium falciparum [7]): 6.7 nM | cytotoxicity at 8 µM [16]: 100% | cytotoxicity at 32 µM [17]: 100%

COc1ccc(CNCc2cc(NC(=O)CN3CCCCC3)cc(Nc3ccnc4cc(Cl)ccc34)c2)cc1
Cytotoxicity [12]: Cytotoxicity upon MPMs at 32 uM | Cytotoxicity [13]: Cytotoxicity upon MPMs at 32 uM | Cytotoxicity [14]: Toxic | IC50 (Plasmodium falciparum [3]): 4.4 nM | cytotoxicity at 1 µM [15]: 100% | cytotoxicity at 8 µM [16]: 100% | cytotoxicity at 32 µM [17]: 100%

O=C(CN1CCCCC1)Nc1cc(CN2CCOCC2)cc(Nc2ccnc3cc(Cl)ccc23)c1
Cytotoxicity [12]: Cytotoxicity upon MPMs at 32 uM | IC50 (Plasmodium falciparum [3]): 9.5 nM | cytotoxicity at 1 µM [15]: 0% | NT [18]: Cytotoxicity upon MPMs at 2 uM | IC50 (Plasmodium falciparum [5]): 12.4 nM | NT [6]: Cytotoxicity upon MPMs at 2 uM | IC50 (Plasmodium falciparum [7]): 12.8 nM | cytotoxicity at 8 µM [16]: 0% | Reduction in parasitemia (Mus musculus [11]): 100% | cytotoxicity at 32 µM [17]: 100%

CCN(CC)CC(=O)Nc1cc(CO)cc(Nc2ccnc3cc(Cl)ccc23)c1
cytotoxicity at 12.5 µM [19]: 0% | cytotoxicity at 3.1 µM [20]: 0% | IC50 (Plasmodium falciparum [3]): 41.6 nM | cytotoxicity at 6.3 µM [4]: 0% | Cytotoxicity [21]: Toxic | NT [8]: Cytotoxicity upon MPMs at 6.3 uM | NT [22]: Cytotoxicity upon MPMs at 6.3 uM

N#Cc1ccc(CN2CCN(Cc3cc(NC(=O)CN4CCCCC4)cc(Nc4ccnc5cc(Cl)ccc45)c3)CC2)cc1
Cytotoxicity [12]: Cytotoxicity upon MPMs at 32 uM | IC50 (Plasmodium falciparum [3]): 13.3 nM | cytotoxicity at 1 µM [15]: 0% | NT [18]: Cytotoxicity upon MPMs at 2 uM | NT [6]: Cytotoxicity upon MPMs at 2 uM | cytotoxicity at 8 µM [16]: 100% | cytotoxicity at 32 µM [17]: 100%

O=C(CCl)Nc1cc(CO)cc(Nc2ccnc3cc(Cl)ccc23)c1
cytotoxicity at 12.5 µM [19]: 92% | cytotoxicity at 3.1 µM [20]: 0% | IC50 (Plasmodium falciparum [3]): > 1000 nM | cytotoxicity at 6.3 µM [4]: 0% | Cytotoxicity [21]: Toxic | NT [8]: Cytotoxicity upon MPMs at 6.3 uM | NT [22]: Cytotoxicity upon MPMs at 6.3 uM

O=C(CN1CCCC1)Nc1cc(CO)cc(Nc2ccnc3cc(Cl)ccc23)c1
cytotoxicity at 12.5 µM [19]: 0% | cytotoxicity at 3.1 µM [20]: 0% | IC50 (Plasmodium falciparum [3]): 44 nM | cytotoxicity at 6.3 µM [4]: 0% | Cytotoxicity [21]: Toxic | NT [8]: Cytotoxicity upon MPMs at 6.3 uM | NT [22]: Cytotoxicity upon MPMs at 6.3 uM

O=C(CN1CCCCC1)Nc1cc(CNCc2ccc(Cl)cc2)cc(Nc2ccnc3cc(Cl)ccc23)c1
Cytotoxicity [12]: Cytotoxicity upon MPMs at 32 uM | Cytotoxicity [13]: Cytotoxicity upon MPMs at 32 uM | Cytotoxicity [14]: Toxic | IC50 (Plasmodium falciparum [3]): 4.6 nM | cytotoxicity at 1 µM [15]: 100% | cytotoxicity at 8 µM [16]: 100% | cytotoxicity at 32 µM [17]: 100%

O=C(CN1CCCCC1)Nc1cc(COC(=O)CCCCN2CCOCC2)cc(Nc2ccnc3cc(Cl)ccc23)c1
cytotoxicity at 1.6 µM [1]: 0% | Excess MST (Mus musculus [2]): 100% | IC50 (Plasmodium falciparum [3]): 14.1 nM | cytotoxicity at 6.3 µM [4]: 0% | IC50 (Plasmodium falciparum [5]): 22.5 nM | NT [6]: Cytotoxicity upon MPMs at 2 uM | IC50 (Plasmodium falciparum [7]): 15.2 nM | NT [8]: Cytotoxicity upon MPMs at 2 uM | NT [9]: Cytotoxicity upon MPMs at 2 uM | cytotoxicity at 25 µM [10]: 0% | Reduction in parasitemia (Mus musculus [11]): 97.9%

CC1CCN(CCC(=O)Nc2cc(CO)cc(Nc3ccnc4cc(Cl)ccc34)c2)CC1
cytotoxicity at 12.5 µM [19]: 100% | cytotoxicity at 3.1 µM [20]: 0% | IC50 (Plasmodium falciparum [3]): 136 nM | cytotoxicity at 6.3 µM [4]: 0% | Cytotoxicity [21]: Toxic | NT [8]: Cytotoxicity upon MPMs at 6.3 uM | NT [22]: Cytotoxicity upon MPMs at 6.3 uM

CN(C)CCCNCc1cc(NC(=O)CN2CCCCC2)cc(Nc2ccnc3cc(Cl)ccc23)c1
Cytotoxicity [12]: Cytotoxicity upon MPMs at 32 uM | IC50 (Plasmodium falciparum [3]): 134 nM | cytotoxicity at 1 µM [15]: 0% | NT [18]: Cytotoxicity upon MPMs at 2 uM | NT [6]: Cytotoxicity upon MPMs at 2 uM | cytotoxicity at 8 µM [16]: 0% | cytotoxicity at 32 µM [17]: 78%
